According to ChEMBL document CHEMBL5338733, “Heterobifunctional Ligase Recruiters Enable pan-Degradation of Inhibitor of Apoptosis Proteins” (J Med Chem, 2023):
The source made the active and inactive calls. The calls are words filed in the database; no cut-off is given here.

Experiments:
[1] = biological target: T1, von Hippel-Lindau disease tumor suppressor/Baculoviral IAP repeat-containing protein 3 (Homo sapiens) (UniProt Q13489+P40337); assay: PROTAC activity at VHL/IAP in human MM1.S cells assessed as induction of cIAP2 degradation at 0.1 uM measured after 3 hrs by western blot analysis; assay type: cell-based
T1 sequence (P40337 whole entry, looked up): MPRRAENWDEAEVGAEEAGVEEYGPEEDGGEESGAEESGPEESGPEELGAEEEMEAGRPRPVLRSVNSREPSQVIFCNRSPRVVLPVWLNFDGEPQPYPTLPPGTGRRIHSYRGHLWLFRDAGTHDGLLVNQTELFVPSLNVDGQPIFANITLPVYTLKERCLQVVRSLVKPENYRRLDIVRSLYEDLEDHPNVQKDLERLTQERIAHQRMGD
T1 sequence (Q13489 whole entry, looked up): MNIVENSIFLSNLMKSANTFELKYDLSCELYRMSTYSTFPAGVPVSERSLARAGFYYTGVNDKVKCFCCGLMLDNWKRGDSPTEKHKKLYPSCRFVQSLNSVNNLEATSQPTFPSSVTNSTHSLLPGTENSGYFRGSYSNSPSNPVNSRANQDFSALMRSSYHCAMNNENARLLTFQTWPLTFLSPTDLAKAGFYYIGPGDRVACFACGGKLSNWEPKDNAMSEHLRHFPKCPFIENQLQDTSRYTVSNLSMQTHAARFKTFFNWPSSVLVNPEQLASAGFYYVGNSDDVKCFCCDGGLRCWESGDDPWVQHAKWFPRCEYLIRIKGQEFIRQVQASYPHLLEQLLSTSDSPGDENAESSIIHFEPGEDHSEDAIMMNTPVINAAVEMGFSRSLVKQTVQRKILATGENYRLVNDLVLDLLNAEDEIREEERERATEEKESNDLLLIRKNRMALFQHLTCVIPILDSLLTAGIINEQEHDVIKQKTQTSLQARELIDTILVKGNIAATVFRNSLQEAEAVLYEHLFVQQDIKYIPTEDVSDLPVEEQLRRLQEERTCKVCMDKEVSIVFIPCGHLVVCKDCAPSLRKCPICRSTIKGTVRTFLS
Procedure, shortened: (§1)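 Time course in MM.1S cells at 0.1 μM; protein levels at sampled time points by immunoblot (SDS-PAGE, PVDF, ECL) with densitometry.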

[2] = biological target: T2, von Hippel-Lindau disease tumor suppressor/IAP (Homo sapiens) (UniProt P98170+Q13489+Q13490+P40337); assay: PROTAC activity at VHL/IAP in human MM1.S cells assessed as induction of VHL19 degradation at 1 uM incubated for 16 hrs followed by drug wash-out for 72 hrs by western blot analysis; assay type: cell-based
T2 sequence (P40337 whole entry, looked up): as the sequence (P40337 whole entry, looked up) above
T2 sequence (P98170 whole entry, looked up): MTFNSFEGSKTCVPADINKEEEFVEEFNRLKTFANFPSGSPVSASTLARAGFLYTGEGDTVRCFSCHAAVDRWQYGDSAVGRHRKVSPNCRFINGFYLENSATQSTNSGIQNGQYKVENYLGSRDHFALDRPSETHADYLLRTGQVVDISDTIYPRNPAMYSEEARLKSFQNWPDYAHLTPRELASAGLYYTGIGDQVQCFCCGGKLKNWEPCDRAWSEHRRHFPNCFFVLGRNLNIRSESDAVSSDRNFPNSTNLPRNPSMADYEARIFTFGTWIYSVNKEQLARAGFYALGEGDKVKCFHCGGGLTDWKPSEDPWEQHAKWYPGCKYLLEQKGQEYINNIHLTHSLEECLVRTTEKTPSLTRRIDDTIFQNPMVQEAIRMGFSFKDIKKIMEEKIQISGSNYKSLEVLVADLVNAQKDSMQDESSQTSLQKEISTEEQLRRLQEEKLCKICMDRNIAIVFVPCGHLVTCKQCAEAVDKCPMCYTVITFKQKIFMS
T2 sequence (Q13489 whole entry, looked up): as the sequence (Q13489 whole entry, looked up) above
T2 sequence (Q13490 whole entry, looked up): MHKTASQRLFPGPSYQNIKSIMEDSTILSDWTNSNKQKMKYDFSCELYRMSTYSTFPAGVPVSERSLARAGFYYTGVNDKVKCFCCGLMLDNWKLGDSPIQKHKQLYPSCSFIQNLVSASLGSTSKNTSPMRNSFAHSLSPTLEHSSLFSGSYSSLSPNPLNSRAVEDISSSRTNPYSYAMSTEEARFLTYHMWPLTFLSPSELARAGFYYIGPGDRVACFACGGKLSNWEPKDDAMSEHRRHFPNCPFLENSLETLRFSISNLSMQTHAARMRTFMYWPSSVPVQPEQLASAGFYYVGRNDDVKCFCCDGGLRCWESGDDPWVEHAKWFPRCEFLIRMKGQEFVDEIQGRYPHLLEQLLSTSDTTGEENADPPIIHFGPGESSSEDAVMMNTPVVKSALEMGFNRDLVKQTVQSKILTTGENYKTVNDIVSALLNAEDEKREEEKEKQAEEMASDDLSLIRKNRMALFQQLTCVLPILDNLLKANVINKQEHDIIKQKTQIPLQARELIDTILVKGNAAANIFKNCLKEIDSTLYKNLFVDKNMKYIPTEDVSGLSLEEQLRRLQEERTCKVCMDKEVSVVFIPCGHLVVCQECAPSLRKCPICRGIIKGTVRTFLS
Procedure, shortened: (§2)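 MM.1S cells given a single exposure to 1 μM, then compound washed out and protein followed up to 72 h by immunoblot with densitometry.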

[3] = biological target: T3, von Hippel-Lindau disease tumor suppressor/E3 ubiquitin-protein ligase XIAP (Homo sapiens) (UniProt P98170+P40337); assay: PROTAC activity at VHL/IAP in human MM1.S cells assessed as induction of XIAP degradation at 0.1 uM measured after 3 hrs by western blot analysis; assay type: cell-based; procedure, shortened: as §1
T3 sequence (P40337 whole entry, looked up): as the sequence (P40337 whole entry, looked up) above
T3 sequence (P98170 whole entry, looked up): as the sequence (P98170 whole entry, looked up) above

NCI-H929 = assay: Cytotoxicity against human NCI-H929 cells assessed as reduction in cell viability measured after 96 hrs in presence of TNF-alpha by CellTiter-Glo luminescent assay; assay type: functional, cell-based; conditions: NCI-H929, 96 h
Procedure, shortened: (§3)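 Cells seeded with compound at indicated concentrations ± TNF-α 1 ng/mL, incubated 96 h at 37 °C; viability by CellTiter-Glo luminescence, normalized to DMSO control; mean ± SD of biological triplicates. NCI-H929 cultured in RPMI-1640/10% FBS with 2-mercaptoethanol and sodium pyruvate; other lines in RPMI-1640/10% FBS, 37 °C, 5% CO2.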

[4] = biological target: T2, von Hippel-Lindau disease tumor suppressor/IAP (Homo sapiens); assay: PROTAC activity at VHL/IAP in XIAP knock-out human MM1.S cells assessed as induction of VHL30 degradation at 0.1 uM incubated for 16 hrs by western blot analysis; assay type: cell-based
Procedure, shortened: (§4)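 Cas9-expressing MM.1S cells transduced with sgRNA against cIAP1, cIAP2 or XIAP (control sgRNA luciferase; ≥95% transduction by FACS at 48 h); treated 0.1 μM for 16 h; VHL30 measured by immunoblot (SDS-PAGE, PVDF, ECL) with densitometry.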

[5] = biological target: T3, von Hippel-Lindau disease tumor suppressor/E3 ubiquitin-protein ligase XIAP (Homo sapiens); assay: PROTAC activity at VHL/IAP in human MM1.S cells assessed as induction of XIAP degradation pretreated for 1 hr with ubiquitin-activating inhibitor, MLN7243 followed by incubation with drug for 3 hrs by western blot analysis; assay type: cell-based
[6] = biological target: T4, von Hippel-Lindau disease tumor suppressor/Baculoviral IAP repeat-containing protein 2 (Homo sapiens) (UniProt Q13490+P40337); assay: PROTAC activity at VHL/IAP in human MM1.S cells assessed as induction of cIAP1 degradation at 0.1 uM measured after 3 hrs by western blot analysis; assay type: cell-based; procedure, shortened: as §1
T4 sequence (P40337 whole entry, looked up): as the sequence (P40337 whole entry, looked up) above
T4 sequence (Q13490 whole entry, looked up): as the sequence (Q13490 whole entry, looked up) above

[7] = biological target: T3, von Hippel-Lindau disease tumor suppressor/E3 ubiquitin-protein ligase XIAP (Homo sapiens); assay: PROTAC activity at VHL/IAP in human MM1.S cells assessed as induction of XIAP degradation pretreated for 1 hr with proteasome inhibitor, MG132 followed by incubation with drug for 3 hrs by western blot analysis; assay type: cell-based
[8] = biological target: T2, von Hippel-Lindau disease tumor suppressor/IAP (Homo sapiens); assay: PROTAC activity at VHL/IAP in human MM1.S cells assessed as induction of VHL30 degradation incubated for 16 hrs by western blot analysis; assay type: cell-based; conditions: dose 0.0001-1 µM
Procedure, shortened: (§5)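 MM.1S cells treated 16 h at 0.1 or 1 μM (or concentration series); lysed, SDS-PAGE, PVDF immunoblot, ECL; densitometry normalized to loading control and DMSO; average of ≥3 independent experiments, DC50 from n = 4 repeats where derived.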

[9] = biological target: T1, von Hippel-Lindau disease tumor suppressor/Baculoviral IAP repeat-containing protein 3 (Homo sapiens); assay: PROTAC activity at VHL/IAP in human MM1.S cells assessed as induction of cIAP2 degradation at 1 uM incubated for 16 hrs followed by drug wash-out for 72 hrs by western blot analysis; assay type: cell-based; procedure, shortened: as §2
[10] = biological target: T3, von Hippel-Lindau disease tumor suppressor/E3 ubiquitin-protein ligase XIAP (Homo sapiens); assay: PROTAC activity at VHL/IAP in human MM1.S cells assessed as induction of XIAP degradation at 1 uM incubated for 16 hrs followed by drug wash-out for 72 hrs by western blot analysis; assay type: cell-based; procedure, shortened: as §2
[11] = biological target: T4, von Hippel-Lindau disease tumor suppressor/Baculoviral IAP repeat-containing protein 2 (Homo sapiens); assay: PROTAC activity at VHL/IAP in human MM1.S cells assessed as induction of cIAP1 degradation incubated for 16 hrs by western blot analysis; assay type: cell-based; procedure, shortened: as §5
[12] = biological target: T2, von Hippel-Lindau disease tumor suppressor/IAP (Homo sapiens); assay: PROTAC activity at VHL/IAP in human MM1.S cells assessed as induction of VHL30 degradation at 1 uM incubated for 16 hrs followed by drug wash-out for 72 hrs by western blot analysis; assay type: cell-based; procedure, shortened: as §2
[13] = biological target: T4, von Hippel-Lindau disease tumor suppressor/Baculoviral IAP repeat-containing protein 2 (Homo sapiens); assay: PROTAC activity at VHL/IAP in human MM1.S cells assessed as induction of cIAP1 degradation pretreated for 1 hr with proteasome inhibitor, MG132 followed by incubation with drug for 3 hrs by western blot analysis; assay type: cell-based
[14] = biological target: T1, von Hippel-Lindau disease tumor suppressor/Baculoviral IAP repeat-containing protein 3 (Homo sapiens); assay: PROTAC activity at VHL/IAP in human MM1.S cells assessed as induction of cIAP2 degradation pretreated for 1 hr with ubiquitin-activating inhibitor, MLN7243 followed by incubation with drug for 3 hrs by western blot analysis; assay type: cell-based
[15] = biological target: T2, von Hippel-Lindau disease tumor suppressor/IAP (Homo sapiens); assay: PROTAC activity at VHL/IAP in human MM1.S cells assessed as induction of VHL30 degradation at 0.1 uM measured after 6 hrs by western blot analysis; assay type: cell-based; procedure, shortened: as §1
[16] = biological target: T1, von Hippel-Lindau disease tumor suppressor/Baculoviral IAP repeat-containing protein 3 (Homo sapiens); assay: PROTAC activity at VHL/IAP in human MM1.S cells assessed as induction of cIAP2 degradation incubated for 16 hrs by western blot analysis; assay type: cell-based; procedure, shortened: as §5
[17] = biological target: T1, von Hippel-Lindau disease tumor suppressor/Baculoviral IAP repeat-containing protein 3 (Homo sapiens); assay: PROTAC activity at VHL/IAP in human MM1.S cells assessed as induction of cIAP2 degradation pretreated for 1 hr with proteasome inhibitor, MG132 followed by incubation with drug for 3 hrs by western blot analysis; assay type: cell-based
[18] = biological target: T2, von Hippel-Lindau disease tumor suppressor/IAP (Homo sapiens); assay: PROTAC activity at VHL/IAP in cIPA1 knock-out human MM1.S cells assessed as induction of VHL30 degradation at 0.1 uM incubated for 16 hrs by western blot analysis; assay type: cell-based; procedure, shortened: as §4
[19] = biological target: T3, von Hippel-Lindau disease tumor suppressor/E3 ubiquitin-protein ligase XIAP (Homo sapiens); assay: PROTAC activity at VHL/IAP in human MM1.S cells assessed as induction of XIAP degradation at 1 uM incubated for 16 hrs followed by drug wash-out for 72 hrs and later treated with VHL inhibitor, VH298 by western blot analysis; assay type: cell-based
[20] = biological target: T4, von Hippel-Lindau disease tumor suppressor/Baculoviral IAP repeat-containing protein 2 (Homo sapiens); assay: PROTAC activity at VHL/IAP in human MM1.S cells assessed as induction of cIAP1 degradation at 1 uM incubated for 16 hrs followed by drug wash-out for 72 hrs by western blot analysis; assay type: cell-based; procedure, shortened: as §2
[21] = biological target: T3, von Hippel-Lindau disease tumor suppressor/E3 ubiquitin-protein ligase XIAP (Homo sapiens); assay: PROTAC activity at VHL/IAP in human MM1.S cells assessed as induction of XIAP degradation incubated for 16 hrs by western blot analysis; assay type: cell-based; procedure, shortened: as §5
[22] = biological target: T3, von Hippel-Lindau disease tumor suppressor/E3 ubiquitin-protein ligase XIAP (Homo sapiens); assay: PROTAC activity at VHL/IAP in human MM1.S cells assessed as induction of XIAP degradation at 100 nM incubated for 3 hrs by diaPASEF-based analysis; assay type: cell-based
Procedure, shortened: (§6)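 MM.1S cells treated with DMSO or 0.1 μM for 3 h (four biological replicates); urea lysis, reduction/alkylation, LysC then trypsin digestion, diaPASEF on timsTOF Pro2; label-free quantification, missing values imputed from Gaussian distribution, log2 fold change vs DMSO with limma statistics.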

[23] = biological target: T4, von Hippel-Lindau disease tumor suppressor/Baculoviral IAP repeat-containing protein 2 (Homo sapiens); assay: PROTAC activity at VHL/IAP in human MM1.S cells assessed as induction of cIAP1 degradation at 100 nM incubated for 3 hrs by diaPASEF-based analysis; assay type: cell-based; procedure, shortened: as §6
[24] = biological target: T2, von Hippel-Lindau disease tumor suppressor/IAP (Homo sapiens); assay: PROTAC activity at VHL/IAP in cIPA2 knock-out human MM1.S cells assessed as induction of VHL30 degradation at 0.1 uM incubated for 16 hrs by western blot analysis; assay type: cell-based; procedure, shortened: as §4
[25] = biological target: T4, von Hippel-Lindau disease tumor suppressor/Baculoviral IAP repeat-containing protein 2 (Homo sapiens); assay: PROTAC activity at VHL/IAP in human MM1.S cells assessed as induction of cIAP1 degradation pretreated for 1 hr with ubiquitin-activating inhibitor, MLN7243 followed by incubation with drug for 3 hrs by western blot analysis; assay type: cell-based
SU-DHL-6 = assay: Cytotoxicity against human SU-DHL-6 cells assessed as reduction in cell viability measured after 96 hrs in presence of TNF-alpha by CellTiter-Glo luminescent assay; assay type: functional, cell-based; conditions: SU-DHL-6, 96 h; procedure, shortened: as §3

CN[C@@H](C)C(=O)N[C@H](C(=O)N1C[C@@H](Oc2cccc(OCCCCC(=O)N[C@H](C(=O)N3C[C@H](O)C[C@H]3C(=O)N[C@@H](C)c3ccc(-c4scnc4C)cc3)C(C)(C)C)c2)C[C@H]1C(=O)N[C@@H]1CCCc2ccccc21)C1CCCCC1
Activity [1]: 100%
Activity [2]: inactive
Activity [3]: 100%
IC50 (NCI-H929): 8 nM
Activity [4]: Active
Activity [5]: inactive
Activity [6]: 100%
Activity [7]: inactive
Activity [8]: Dose-Dependent Effect
Activity [9]: Active
Activity [10]: Active
Activity [11]: Dose-Dependent Effect
Activity [12]: inactive
Activity [13]: inactive
Activity [14]: inactive
Activity [15]: Active
Activity [16]: Dose-Dependent Effect
Activity [17]: inactive
Activity [18]: Active
Activity [19]: inactive
Activity [20]: Active
Activity [21]: Dose-Dependent Effect
Activity [22]: Active
Activity [23]: Active
Activity [24]: Active
Activity [25]: inactive
IC50 (SU-DHL-6): 1.6 nM
